According to BindingDB's records for doi:10.1016/j.bmcl.2007.08.013 (Schering-Plough Research Institute, 2007):

Assays:
[1] = target: T1, Amyloid-beta precursor protein (Homo sapiens, UniProt P05067); test: Inhibition of gamma-secretase assessed as reduction of cell A-beta-40 level
[2] = target: T1, Amyloid-beta precursor protein; test: Inhibition of gamma-secretase assessed as reduction of membrane A-beta-40 level
Summary of the method: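 Membrane-based γ-secretase assay with Aβ40 as read-out; IC50 in nM, reported as means of two experiments.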

T1 sequence (P05067 whole entry): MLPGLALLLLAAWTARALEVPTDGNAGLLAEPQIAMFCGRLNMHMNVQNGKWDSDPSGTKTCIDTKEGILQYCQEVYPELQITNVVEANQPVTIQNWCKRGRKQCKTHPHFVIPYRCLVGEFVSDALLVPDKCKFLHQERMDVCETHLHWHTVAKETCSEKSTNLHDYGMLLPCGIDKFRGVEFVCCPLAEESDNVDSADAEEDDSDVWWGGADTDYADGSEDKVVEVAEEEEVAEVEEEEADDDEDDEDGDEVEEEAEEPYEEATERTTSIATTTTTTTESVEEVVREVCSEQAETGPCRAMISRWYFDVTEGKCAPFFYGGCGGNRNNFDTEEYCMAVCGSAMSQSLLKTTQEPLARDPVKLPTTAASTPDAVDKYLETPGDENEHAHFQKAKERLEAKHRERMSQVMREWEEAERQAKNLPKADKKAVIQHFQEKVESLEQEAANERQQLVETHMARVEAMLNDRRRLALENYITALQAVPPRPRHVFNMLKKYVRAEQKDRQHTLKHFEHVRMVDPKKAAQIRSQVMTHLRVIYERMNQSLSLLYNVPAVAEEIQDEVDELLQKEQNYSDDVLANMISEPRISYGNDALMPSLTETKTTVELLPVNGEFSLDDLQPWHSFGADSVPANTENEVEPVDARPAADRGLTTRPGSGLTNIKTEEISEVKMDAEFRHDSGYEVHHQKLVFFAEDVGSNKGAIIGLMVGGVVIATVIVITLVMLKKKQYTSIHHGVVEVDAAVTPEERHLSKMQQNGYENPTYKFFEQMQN

| IC50 [1] [µM] | IC50 [2] [µM] | SMILES |
| --- | --- | --- |
| 0.025 | 0.01 | CC[C@@H]1CCC[C@H](C2(OC(=O)N3CCN(C(C)(C)CO)CC3)CC2)N1S(=O)(=O)c1ccc(F)cc1 [1-((2R,6R)-6-ethyl-1-(4-fluorophenylsulfonyl)piperidin-2-yl)cyclopropyl 4-(1-hydroxy-2-methylpropan-2-yl)piperazine-1-carboxylate] |
| 0.144 | 0.029 | CC[C@@H]1CCC[C@H](C2(OC(=O)N3CCC(N4CCCCC4)CC3)CC2)N1S(=O)(=O)c1cc(F)cc(F)c1 [1-((2R,6R)-1-(3,5-difluorophenylsulfonyl)-6-ethylpiperidin-2-yl)cyclopropyl 4-(piperidin-1-yl)piperidine-1-carboxylate] |
|  | 0.0003 | O=C(OC1([C@H]2CCC[C@@H](c3cc(F)cc(F)c3)N2S(=O)(=O)c2ccc(Cl)cc2)CC1)N1CCC(N2CCCCC2)CC1 [1-((2R,6S)-1-(4-chlorophenylsulfonyl)-6-(3,5-difluorophenyl)piperidin-2-yl)cyclopropyl 4-(piperidin-1-yl)piperidine-1-carboxylate] |
| 0.02 | 0.009 | CC[C@@H]1CCC[C@H](C2(OC(=O)N3CCC(CCO)(OC)CC3)CC2)N1S(=O)(=O)c1ccc(Cl)cc1 [1-((2R,6R)-1-(4-chlorophenylsulfonyl)-6-ethylpiperidin-2-yl)cyclopropyl 4-(2-hydroxyethyl)-4-methoxypiperidine-1-carboxylate] |
| 0.01 | 0.013 | CC[C@@H]1CCC[C@H](C2(OC(=O)N3CCN(CCO)[C@@H](C)C3)CC2)N1S(=O)(=O)c1ccc(Cl)cc1 [(S)-1-((2R,6R)-1-(4-chlorophenylsulfonyl)-6-ethylpiperidin-2-yl)cyclopropyl 4-(2-hydroxyethyl)-3-methylpiperazine-1-carboxylate] |
